We go through 19 compounds from ChEMBL document CHEMBL1138009, “3-[3-Fluoro-5-(5-pyridin-2-yl-2H-tetrazol-2-yl)phenyl]-4-methylpyridine: a highly potent and orally bioavailable metabotropic glutamate subtype 5 (mGlu5) receptor antagonist” (Bioorg Med Chem Lett, 2004).

Data set [1] concerns the target T1, Metabotropic glutamate receptor 5 (Rattus norvegicus, UniProt P31424). The data set is described as follows: Binding affinity towards Metabotropic glutamate receptor was determined by displacing [3H]3-methoxy-5-(pyridin-2-ylethynyl)pyridine from rat cortical membranes. In a few lines:
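Radioligand displacement of [3H]-3-methoxy-5-(pyridin-2-ylethynyl)pyridine from rat cortical membranes by test compounds; n = 2–4, SD ≈ ±25%.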

Data set [2] has as its target T1, Metabotropic glutamate receptor 5. The data set is described as follows: Antagonistic activity against Metabotropic glutamate receptor 5 in [Ca2+] flux assay using glutamate (10 uM) as agonist. It is filed as functional. The method in brief: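 Cell-based high-throughput functional assay; glutamate 10 μM as agonist; antagonism read as change in cytosolic Ca2+ by fluorescence detection; n = 2–4, SD ≈ ±25%.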

A short description of data set [3]: Plasma clearance i.v. dosing at 2 mg/kg of 50% PEG400/H 20, po dosing at 10 mg/kg. It counts as ADME, organism-based. The note with it: rat, iv, read-out: Clp.
A short description of data set [4]: Oral bioavailability after i.v. dosing at 2 mg/kg of 50% PEG400/H 20, po dosing at 10 mg/kg. It counts as ADME, organism-based. Particulars: rat, in vivo.
A short description of data set [5]: Half life i.v. dosing at 2 mg/kg of 50% PEG400/H 20, po dosing at 10 mg/kg. It is filed as ADME, organism-based. Particulars: rat, in vivo.
Data set [6] is described as follows: Maximum concentration i.v. dosing at 2 mg/kg of 50% PEG400/H 20, po dosing at 10 mg/kg. The note with it: rat, in vivo. It counts as ADME, organism-based.
Data set [7] is described as follows: Oral bioavailability i.v. dosing at 2 mg/kg of 50% PEG400/H 20, po dosing at 10 mg/kg. It is filed as ADME, organism-based. The note with it: rat, in vivo.
The target of data set [8] is Metabotropic glutamate receptor 5 (Rattus norvegicus) (UniProt P31424). The data set is described as follows: Effective dose against rat Metabotropic glutamate receptor 5 occupancy after i.p. dosing at 10 mg/kg of 50% PEG400/H 20. It is filed as functional, organism-based. The arrangement: dose 10 mg/kg. The method in brief: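 Rat receptor occupancy: compound given 10 mg/kg intraperitoneally in 50% PEG 400/H2O, occupancy measured at 1 h; hippocampal and plasma levels also determined at 1 h.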
Sequence of Metabotropic glutamate receptor 5 (Rattus norvegicus) (P31424 21-1203 limits assumed): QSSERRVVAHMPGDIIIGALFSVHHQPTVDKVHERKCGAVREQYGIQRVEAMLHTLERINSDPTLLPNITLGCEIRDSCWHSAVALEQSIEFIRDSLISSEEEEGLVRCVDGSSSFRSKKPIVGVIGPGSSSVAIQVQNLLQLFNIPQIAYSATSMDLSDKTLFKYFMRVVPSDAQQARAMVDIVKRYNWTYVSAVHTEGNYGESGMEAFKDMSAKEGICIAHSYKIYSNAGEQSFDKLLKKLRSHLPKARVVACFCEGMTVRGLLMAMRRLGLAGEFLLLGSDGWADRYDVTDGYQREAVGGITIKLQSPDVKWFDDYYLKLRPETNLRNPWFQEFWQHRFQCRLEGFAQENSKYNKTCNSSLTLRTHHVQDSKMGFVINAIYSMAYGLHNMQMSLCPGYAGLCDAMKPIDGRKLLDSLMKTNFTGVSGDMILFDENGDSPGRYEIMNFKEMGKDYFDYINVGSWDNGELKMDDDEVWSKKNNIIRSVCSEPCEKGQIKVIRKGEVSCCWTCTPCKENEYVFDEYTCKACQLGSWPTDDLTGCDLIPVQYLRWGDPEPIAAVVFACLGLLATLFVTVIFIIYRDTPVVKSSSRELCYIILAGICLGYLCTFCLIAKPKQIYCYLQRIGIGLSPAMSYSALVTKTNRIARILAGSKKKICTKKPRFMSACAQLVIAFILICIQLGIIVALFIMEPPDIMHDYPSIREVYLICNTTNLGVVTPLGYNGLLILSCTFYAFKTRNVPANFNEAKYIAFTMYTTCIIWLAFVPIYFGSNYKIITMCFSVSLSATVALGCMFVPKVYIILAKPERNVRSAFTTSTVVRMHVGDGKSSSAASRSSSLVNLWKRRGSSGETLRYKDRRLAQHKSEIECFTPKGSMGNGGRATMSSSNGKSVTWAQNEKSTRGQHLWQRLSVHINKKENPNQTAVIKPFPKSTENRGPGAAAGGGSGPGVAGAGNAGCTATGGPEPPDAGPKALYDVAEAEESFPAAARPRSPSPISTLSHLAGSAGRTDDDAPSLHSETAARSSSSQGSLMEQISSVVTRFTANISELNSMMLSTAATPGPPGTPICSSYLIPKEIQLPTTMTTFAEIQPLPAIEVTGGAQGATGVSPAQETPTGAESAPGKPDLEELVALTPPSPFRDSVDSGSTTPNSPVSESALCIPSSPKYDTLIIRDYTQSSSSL

T1 sequence (P31424 whole entry): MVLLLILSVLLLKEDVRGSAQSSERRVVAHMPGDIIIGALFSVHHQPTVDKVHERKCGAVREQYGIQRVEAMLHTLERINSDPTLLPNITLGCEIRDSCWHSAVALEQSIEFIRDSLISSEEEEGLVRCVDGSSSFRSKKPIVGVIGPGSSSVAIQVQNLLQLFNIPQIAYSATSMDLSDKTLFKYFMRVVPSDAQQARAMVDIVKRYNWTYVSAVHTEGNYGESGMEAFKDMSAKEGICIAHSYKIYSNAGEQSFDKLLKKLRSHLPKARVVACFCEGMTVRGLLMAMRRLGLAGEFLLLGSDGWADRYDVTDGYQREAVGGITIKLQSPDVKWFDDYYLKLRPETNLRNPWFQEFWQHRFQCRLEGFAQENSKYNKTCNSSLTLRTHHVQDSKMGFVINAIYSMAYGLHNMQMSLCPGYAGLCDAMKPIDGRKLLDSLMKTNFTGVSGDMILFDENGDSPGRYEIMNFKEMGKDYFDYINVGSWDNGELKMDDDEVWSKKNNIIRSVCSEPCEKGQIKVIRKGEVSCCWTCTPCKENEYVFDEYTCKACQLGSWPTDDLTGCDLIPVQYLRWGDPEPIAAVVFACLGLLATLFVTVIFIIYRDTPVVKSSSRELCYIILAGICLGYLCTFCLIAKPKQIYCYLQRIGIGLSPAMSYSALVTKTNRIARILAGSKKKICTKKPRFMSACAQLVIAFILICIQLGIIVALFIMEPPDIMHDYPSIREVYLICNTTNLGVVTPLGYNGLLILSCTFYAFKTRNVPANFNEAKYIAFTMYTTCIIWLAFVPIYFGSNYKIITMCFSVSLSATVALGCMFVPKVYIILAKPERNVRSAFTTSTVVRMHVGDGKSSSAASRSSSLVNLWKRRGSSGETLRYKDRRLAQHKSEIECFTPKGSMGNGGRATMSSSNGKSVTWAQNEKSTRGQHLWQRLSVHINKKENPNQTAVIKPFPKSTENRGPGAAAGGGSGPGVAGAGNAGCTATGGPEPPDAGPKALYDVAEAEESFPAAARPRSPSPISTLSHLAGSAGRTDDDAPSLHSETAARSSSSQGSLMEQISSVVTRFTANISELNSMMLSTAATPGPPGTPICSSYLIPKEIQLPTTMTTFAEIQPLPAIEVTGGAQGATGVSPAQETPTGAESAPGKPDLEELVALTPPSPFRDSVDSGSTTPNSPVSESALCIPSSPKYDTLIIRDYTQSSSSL

What is called Ki is the dissociation constant of the complex between target and ligand, obtained from inhibition or displacement. Lower therefore signals a stronger hold on the target. What is called IC50 is the concentration that gives 50% inhibition. High values mean weaker potency, low ones greater potency. `Cc1ccccc1-c1cc(F)cc(-n2nnc(-c3ccccn3)n2)c1`: the Ki in data set [1] is 23 nM. The compound also came in with an IC50 in data set [2] of 120 nM.

Compound `Cc1ccc(-c2cc(F)cc(-n3nnc(-c4ccccn4)n3)c2)cc1` came in with an IC50 in data set [2] of more than 3000 nM.

Take `Fc1cc(-c2ccncc2)cc(-n2nnc(-c3ccccn3)n2)c1`: the affinity in data set [1], expressed as Ki, was 575 nM. In data set [2], this compound came in with an IC50 of 956 nM.

In data set [1], `Cc1cnccc1-c1cc(F)cc(-n2nnc(-c3ccccn3)n2)c1` displayed a Ki of 33 nM. In data set [2], this compound showed a concentration for half-maximal inhibition (IC50) of 63 nM.

The compound `Cc1ccc(-c2cc(F)cc(-n3nnc(-c4ccccn4)n3)c2)cn1` had an inhibitory constant (Ki) in data set [1] of 36 nM. The same compound came in with an IC50 in data set [2] of 57 nM.

On to `Nc1ccccc1-c1cc(F)cc(-n2nnc(-c3ccccn3)n2)c1`, for which affinity in data set [1] was put at a Ki of 7 nM. Moreover, in data set [2], the IC50 was found to be 8 nM.

What is called bioavailability is the share of a dose that reaches the circulation, judged against a reference dose that is usually intravenous. `N#Cc1cc(F)cc(-n2nnc(-c3ccccn3)n2)c1` returned a Ki in data set [1] of 14 nM. Further, the clearance in data set [3] is 17 mL/min/kg. For the same compound, the bioavailability in data set [4] amounted to 26%. In data set [2], this compound gave an IC50 of 4 nM. Also, in data set [5], the T1/2 turned out to be 2.9 h.

Consider `N#Cc1ccccc1-c1cc(F)cc(-n2nnc(-c3ccccn3)n2)c1`, for which, in data set [1], the Ki amounted to 4 nM. Also, in data set [2], the IC50 was 6 nM.

For the compound `Cc1cncc(-c2cc(F)cc(-n3nnc(-c4ccccn4)n3)c2)c1`, the Ki in data set [1] worked out at 272 nM. The IC50 in data set [2] was 499 nM.

As for `Cc1cccc(-c2cc(F)cc(-n3nnc(-c4ccccn4)n3)c2)c1`, the IC50 in data set [2] worked out at 1470 nM.

Consider `Cc1cccnc1-c1cc(F)cc(-n2nnc(-c3ccccn3)n2)c1`, for which the Ki in data set [1] worked out at 24 nM. The IC50 in data set [2] turned out to be 31 nM.

In turn, `N#Cc1cccc(-c2cc(F)cc(-n3nnc(-c4ccccn4)n3)c2)c1` had a Ki in data set [1] of 12 nM. The IC50 in data set [2] was determined as 253 nM.

Regarding `Nc1ccncc1-c1cc(F)cc(-n2nnc(-c3ccccn3)n2)c1`, the Ki in data set [1] came to 20 nM. For the same compound, the IC50 in data set [2] is 108 nM.

One may read the Cmax as the highest concentration seen after dosing. As usually defined, the half-life is the time needed for the level to fall by half in the phase considered. Read a low half-life as fast loss. In data set [1], `Cc1ccncc1-c1cc(F)cc(-n2nnc(-c3ccccn3)n2)c1` had a Ki of 2 nM. Moreover, the clearance in data set [3] amounted to 39 mL/min/kg. For the same compound, in data set [6], the peak level (Cmax) was 900 nM. The IC50 in data set [2] turned out to be 5 nM. The bioavailability in data set [7] worked out at 12%. For the same compound, the Occupancy in data set [8] came out at 95. This compound had a half-life in data set [5] of 1.6 h.

In data set [1], `Cc1ncccc1-c1cc(F)cc(-n2nnc(-c3ccccn3)n2)c1` registered a Ki of 45 nM. In data set [2], this compound came in with an IC50 of 41 nM.

As to `Fc1cc(-c2ccccn2)cc(-n2nnc(-c3ccccn3)n2)c1`, the affinity in data set [1] corresponds to a Ki of 95 nM. The same compound displayed an IC50 in data set [2] of 39 nM.

`Fc1cc(-c2ccccc2)cc(-n2nnc(-c3ccccn3)n2)c1` showed a Ki in data set [1] of 53 nM. This compound also displayed an IC50 in data set [2] of 247 nM.

In the case of `Nc1cccnc1-c1cc(F)cc(-n2nnc(-c3ccccn3)n2)c1`, in data set [1], the Ki is 31 nM. The concentration for half-maximal inhibition (IC50) in data set [2] came out at 19 nM.

In the case of `Fc1cc(-c2cccnc2)cc(-n2nnc(-c3ccccn3)n2)c1`, in data set [1], the Ki is 37 nM. The compound further came in with an IC50 in data set [2] of 12 nM.
